# Source: ChEMBL document CHEMBL1208778, “Synthesis and anti-cancer activity of chalcone linked imidazolones” (2010)
# Activity calls are given as the source filed them. No cut-off for these calls is given here.
# How the values were obtained:
# [1] = Growth inhibition of human RPMI8266 cells; assay type: functional
# Procedure, shortened: (§1)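 Five-dose testing was run within the NCI (Bethesda) in vitro Anticancer Screen Program on a panel of 53 human tumour cell lines from nine cancer types. Growth inhibition is reported as GI50.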
# K562 = test: Growth inhibition of human K562 cells; assay type: functional; procedure, shortened: as §1
# A549 = test: Growth inhibition of human A549 cells; assay type: functional; procedure, shortened: as §1
# EKVX = test: Growth inhibition of human EKVX cells; assay type: functional; procedure, shortened: as §1
# HOP-62 = test: Growth inhibition of human HOP62 cells; assay type: functional; procedure, shortened: as §1
# HOP-92 = test: Growth inhibition of human HOP92 cells; assay type: functional; procedure, shortened: as §1
# NCI-H226 = test: Growth inhibition of human NCI-H226 cells; assay type: functional; procedure, shortened: as §1
# NCI-H23 = test: Growth inhibition of human NCI-H23 cells; assay type: functional; procedure, shortened: as §1
# NCI-H322M = test: Growth inhibition of human NCI-H322M cells; assay type: functional; procedure, shortened: as §1
# NCI-H460 = test: Growth inhibition of human NCI-H460 cells; assay type: functional; procedure, shortened: as §1
# NCI-H522 = test: Growth inhibition of human NCI-H522 cells; assay type: functional; procedure, shortened: as §1
# COLO 205 = test: Growth inhibition of human COLO205 cells; assay type: functional; procedure, shortened: as §1
# HCC 2998 = test: Growth inhibition of human HCC2998 cells; assay type: functional; procedure, shortened: as §1
# HCT-116 = test: Growth inhibition of human HCT116 cells; assay type: functional; procedure, shortened: as §1
# HCT-15 = test: Growth inhibition of human HCT15 cells; assay type: functional; procedure, shortened: as §1
# HT-29 = test: Growth inhibition of human HT-29 cells; assay type: functional; procedure, shortened: as §1
# KM12 = test: Growth inhibition of human KM12 cells; assay type: functional; procedure, shortened: as §1
# SW-620 = test: Growth inhibition of human SW620 cells; assay type: functional
# Procedure, shortened: (§2)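 Compounds that passed a preliminary screen were tested at five doses in the NCI (Bethesda) in vitro Anticancer Screen Program against a 53-line human tumour panel spanning leukemia, lung, colon, CNS, melanoma, ovarian, renal, prostate and breast. Growth inhibition is reported as GI50.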
# SF-268 = test: Growth inhibition of human SF268 cells; assay type: functional; procedure, shortened: as §1
# SF-295 = test: Growth inhibition of human SF295 cells; assay type: functional; procedure, shortened: as §1
# SF-539 = test: Growth inhibition of human SF539 cells; assay type: functional; procedure, shortened: as §1
# SNB-19 = test: Growth inhibition of human SNB19 cells; assay type: functional; procedure, shortened: as §2
# SNB-75 = test: Growth inhibition of human SNB75 cells; assay type: functional; procedure, shortened: as §2
# U-251 = test: Growth inhibition of human U251 cells; assay type: functional; procedure, shortened: as §2
# A498 = test: Growth inhibition of human A498 cells; assay type: functional; procedure, shortened: as §1
# 786-0 = test: Growth inhibition of human 786-0 cells; assay type: functional; procedure, shortened: as §1
# ACHN = test: Growth inhibition of human ACHN cells; assay type: functional; procedure, shortened: as §1
# CAKI-1 = test: Growth inhibition of human Caki1 cells; assay type: functional; procedure, shortened: as §1
# RXF 393 = test: Growth inhibition of human RXF393 cells; assay type: functional; procedure, shortened: as §1
# SN12C = test: Growth inhibition of human SN12C cells; assay type: functional; procedure, shortened: as §2
# TK-10 = test: Growth inhibition of human TK10 cells; assay type: functional; procedure, shortened: as §2
# UO-31 = test: Growth inhibition of human UO31 cells; assay type: functional; procedure, shortened: as §2
# PC-3 = test: Growth inhibition of human PC3 cells; assay type: functional; procedure, shortened: as §1
# OVCAR-3 = test: Growth inhibition of human OVCAR-3 cells; assay type: functional; procedure, shortened: as §1
# OVCAR-4 = test: Growth inhibition of human OVCAR4 cells; assay type: functional; procedure, shortened: as §1
# OVCAR-5 = test: Growth inhibition of human OVCAR5 cells; assay type: functional; procedure, shortened: as §1
# OVCAR-8 = test: Growth inhibition of human OVCAR8 cells; assay type: functional; procedure, shortened: as §1
# NCI/ADR-RES = test: Growth inhibition of human NCI/ADR-RES cells; assay type: functional; procedure, shortened: as §1
# SK-OV-3 = test: Growth inhibition of human SKOV3 cells; assay type: functional; procedure, shortened: as §2
# MCF7 [2] = test: Growth inhibition of human MCF7 cells; assay type: functional; procedure, shortened: as §1
# MDA-MB-231 = test: Growth inhibition of human MDA-MB-231 cells; assay type: functional; procedure, shortened: as §1
# [3] = Growth inhibition of human Hs 578T cells; assay type: functional; procedure, shortened: as §1
# BT-549 = test: Growth inhibition of human BT549 cells; assay type: functional; procedure, shortened: as §1
# T47D = test: Growth inhibition of human T47D cells; assay type: functional; procedure, shortened: as §2
# LOX IMVI = test: Growth inhibition of human LOXIMVI cells; assay type: functional; procedure, shortened: as §1
# Malme-3M = test: Growth inhibition of human MALME-3M cells; assay type: functional; procedure, shortened: as §1
# M14 = test: Growth inhibition of human M14 cells; assay type: functional; procedure, shortened: as §1
# MDA-MB-435 = test: Growth inhibition of human MDA-MB-435 cells; assay type: functional; procedure, shortened: as §1
# SK-MEL-2 = test: Growth inhibition of human SK-MEL-2 cells; assay type: functional; procedure, shortened: as §1
# SK-MEL-28 = test: Growth inhibition of human SK-MEL-28 cells; assay type: functional; procedure, shortened: as §1
# SK-MEL-5 = test: Growth inhibition of human SK-MEL-5 cells; assay type: functional; procedure, shortened: as §1
# UACC-257 = test: Growth inhibition of human UACC257 cells; assay type: functional; procedure, shortened: as §2
# UACC-62 = test: Growth inhibition of human UACC62 cells; assay type: functional; procedure, shortened: as §2
# MCF7 [4] = test: Cell cycle arrest in human MCF7 cells assessed as accumulation at G0 phase at 10 uM after 24 hrs by FACS analysis; assay type: functional
# Procedure, shortened: (§3)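 MCF-7 breast carcinoma cells were exposed to 10 µM test compound for 24 h, with DMSO as the vehicle control. Cell-cycle distribution was read by FACS as the percentage of cells in G0, G1, S and G2/M.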
# MCF7 [5] = test: Cell cycle arrest in human MCF7 cells assessed as accumulation at G1 phase at 10 uM after 24 hrs by FACS analysis; assay type: functional; procedure, shortened: as §3
# MCF7 [6] = test: Cell cycle arrest in human MCF7 cells assessed as accumulation at S phase at 10 uM after 24 hrs by FACS analysis; assay type: functional; procedure, shortened: as §3
# MCF7 [7] = test: Cell cycle arrest in human MCF7 cells assessed as accumulation at G2/M phase at 10 uM after 24 hrs by FACS analysis; assay type: functional; procedure, shortened: as §3
# MCF7 [8] = test: Cell cycle arrest in human MCF7 cells assessed as accumulation at G0 phase at 30 uM after 24 hrs by FACS analysis; assay type: functional
# Procedure, shortened: (§4)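 MCF-7 cells were treated at 30 µM for 24 h alongside a DMSO control. Fractions in G0, G1, S and G2/M phases were measured by FACS, and values are means of three experiments.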
# MCF7 [9] = test: Cell cycle arrest in human MCF7 cells assessed as accumulation at G1 phase at 30 uM after 24 hrs by FACS analysis; assay type: functional; procedure, shortened: as §4
# MCF7 [10] = test: Cell cycle arrest in human MCF7 cells assessed as accumulation at S phase at 30 uM after 24 hrs by FACS analysis; assay type: functional; procedure, shortened: as §4
# MCF7 [11] = test: Cell cycle arrest in human MCF7 cells assessed as accumulation at G2/M phase at 30 uM after 24 hrs by FACS analysis; assay type: functional; procedure, shortened: as §4
# MCF7 [12] = test: Induction of apoptosis in human MCF7 cells assessed as decrease in procaspase 7 level at 30 uM after 24 hrs by Western blot analysis; assay type: functional, cell-based
# Procedure, shortened: (§5)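 MCF-7 breast carcinoma cells were exposed to 30 µM compound for 24 h, with CA-4 as positive control. Cell lysates were then immunoblotted with antibodies to procaspase-7 and cleavage-specific PARP, using β-actin as loading control.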
# MCF7 [13] = test: Induction of apoptosis in human MCF7 cells assessed as […] in PARP cleavage at 30 uM after 24 hrs by Western blot analysis; assay type: functional, cell-based; procedure, shortened: as §5
smiles,measurement,setting,value
COc1cc(/C=C/C(=O)c2cccc(-n3cc(-c4ccccc4)[nH]c3=O)c2)ccc1O,GI50,[1],1670 nM
same,GI50,K562,2040 nM
same,GI50,A549,3850 nM
same,GI50,EKVX,3900 nM
same,GI50,HOP-62,1480 nM
same,GI50,HOP-92,2270 nM
same,GI50,NCI-H226,2600 nM
same,GI50,NCI-H23,2020 nM
same,GI50,NCI-H322M,3390 nM
same,GI50,NCI-H460,1950 nM
same,GI50,NCI-H522,2360 nM
same,GI50,COLO 205,2210 nM
same,GI50,HCC 2998,1510 nM
same,GI50,HCT-116,1400 nM
same,GI50,HCT-15,2730 nM
same,GI50,HT-29,3770 nM
same,GI50,KM12,1610 nM
same,GI50,SW-620,2290 nM
same,GI50,SF-268,2070 nM
same,GI50,SF-295,3040 nM
same,GI50,SF-539,1910 nM
same,GI50,SNB-19,2960 nM
same,GI50,SNB-75,3900 nM
same,GI50,U-251,2110 nM
same,GI50,A498,1680 nM
same,GI50,786-0,1350 nM
same,GI50,ACHN,2500 nM
same,GI50,CAKI-1,2190 nM
same,GI50,RXF 393,2270 nM
same,GI50,SN12C,3310 nM
same,GI50,TK-10,5290 nM
same,GI50,UO-31,2180 nM
same,GI50,PC-3,2520 nM
same,GI50,OVCAR-3,2290 nM
same,GI50,OVCAR-4,5190 nM
same,GI50,OVCAR-5,2040 nM
same,GI50,OVCAR-8,4110 nM
same,GI50,NCI/ADR-RES,2920 nM
same,GI50,SK-OV-3,3760 nM
same,GI50,MCF7 [2],1550 nM
same,GI50,MDA-MB-231,3360 nM
same,GI50,[3],4160 nM
same,GI50,BT-549,2780 nM
same,GI50,T47D,2700 nM
same,GI50,LOX IMVI,1880 nM
same,GI50,Malme-3M,2670 nM
same,GI50,M14,2610 nM
same,GI50,MDA-MB-435,2140 nM
same,GI50,SK-MEL-2,3650 nM
same,GI50,SK-MEL-28,1850 nM
same,GI50,SK-MEL-5,1590 nM
same,GI50,UACC-257,6810 nM
same,GI50,UACC-62,2010 nM
same,Activity,MCF7 [4],11.17%
same,Activity,MCF7 [5],25.85%
same,Activity,MCF7 [6],14.13%
same,Activity,MCF7 [7],48.85%
same,Activity,MCF7 [8],40.05%
same,Activity,MCF7 [9],49.91%
same,Activity,MCF7 [10],2.41%
same,Activity,MCF7 [11],7.63%
same,Activity,MCF7 [12],Active
same,Activity,MCF7 [13],Active
